Experimental data from ChEMBL document CHEMBL1154279, “Cytotoxic compounds from the stems of Cinnamomum tenuifolium” (J Nat Prod, 2009).

Assays:
[1] = tested on: DU-145; assay: Cytotoxicity against human DU145 cells after 72 hrs by XTT assay; type: functional, cell-based; details: DU-145, 24 h, in the assay text read “after 24 hrs” for “after 72 hrs”
[2] = tested on: LNCaP; assay: Cytotoxicity against human LNCAP cells after 72 hrs by XTT assay; type: functional, cell-based; details: 24 h, in the assay text read “after 24 hrs” for “after 72 hrs”
Summary of the method: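 Prostate cancer cells in RPMI-1640 with 10% FBS, 37 °C, 5% CO2, grown to 70–80% confluence and treated at 0.1–100 µM for 24, 48 and 72 h. XTT labeling for 4 h at 37 °C, absorbance 450 nm (reference 650 nm) against control wells. IC50 derived from the mean of eight wells; taxol and cisplatin served as positive controls.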

Structure (SMILES): C=C1OC(=O)/C(=C\CCCCCCCCCCCCCCCCCCCCCCCCCC)[C@@H]1O [TENUIFOLIDE A]
- IC50 [1]: 211 µM
- IC50 [2]: 450 µM
